How the values were obtained:
[1] = target: 72 kDa type IV collagenase (Homo sapiens, UniProt P08253); experiment: Inhibition of MMP2
Summary of the method: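 Run in borate buffer (50 mM, pH 8.5) with succinylated gelatin as substrate. Enzyme and inhibitor were preincubated 30 min at 37 °C, then substrate was added for 60 min at 37 °C. Picrylsulfonic acid (0.03%) was added for 20 min at room temperature. Absorbance was read at 450 nm, and % inhibition was calculated against uninhibited and blank wells.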

Aminopeptidase N = Aminopeptidase N (Homo sapiens, UniProt P15144); experiment: Inhibition of aminopeptidase N
Summary of the method: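 Enzyme and inhibitor were preincubated in sodium phosphate buffer (50 mM, pH 7.2) for 30 min at 37 °C. L-leucine p-nitroanilide was then added and incubated a further 60 min at 37 °C. Absorbance at 405 nm was used to calculate inhibition rates.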

Sequence of Aminopeptidase N (P15144 whole entry): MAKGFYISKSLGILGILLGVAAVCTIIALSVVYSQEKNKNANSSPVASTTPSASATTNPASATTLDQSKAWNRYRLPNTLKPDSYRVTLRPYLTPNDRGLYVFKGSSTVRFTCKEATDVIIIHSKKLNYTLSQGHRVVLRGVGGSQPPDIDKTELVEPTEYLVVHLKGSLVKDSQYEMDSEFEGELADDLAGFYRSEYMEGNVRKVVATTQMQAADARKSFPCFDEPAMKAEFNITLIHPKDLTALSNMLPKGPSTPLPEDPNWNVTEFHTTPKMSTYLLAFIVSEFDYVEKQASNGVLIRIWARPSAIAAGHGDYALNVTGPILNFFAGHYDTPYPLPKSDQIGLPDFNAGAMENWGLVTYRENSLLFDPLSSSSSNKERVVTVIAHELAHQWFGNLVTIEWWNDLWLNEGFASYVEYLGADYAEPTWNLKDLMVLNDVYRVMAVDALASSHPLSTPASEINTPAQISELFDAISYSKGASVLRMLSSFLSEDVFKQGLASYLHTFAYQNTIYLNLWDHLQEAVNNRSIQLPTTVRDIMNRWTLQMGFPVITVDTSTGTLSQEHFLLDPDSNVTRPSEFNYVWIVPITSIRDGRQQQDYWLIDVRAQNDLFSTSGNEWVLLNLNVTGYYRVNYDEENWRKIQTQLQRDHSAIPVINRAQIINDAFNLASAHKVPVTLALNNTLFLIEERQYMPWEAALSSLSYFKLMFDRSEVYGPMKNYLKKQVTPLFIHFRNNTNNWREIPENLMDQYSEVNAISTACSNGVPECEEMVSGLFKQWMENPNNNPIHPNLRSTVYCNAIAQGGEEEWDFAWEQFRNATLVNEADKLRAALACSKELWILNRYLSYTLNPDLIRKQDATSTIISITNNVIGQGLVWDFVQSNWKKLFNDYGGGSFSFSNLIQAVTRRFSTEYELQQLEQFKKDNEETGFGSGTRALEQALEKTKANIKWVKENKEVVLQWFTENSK
Sequence of 72 kDa type IV collagenase (P08253 whole entry): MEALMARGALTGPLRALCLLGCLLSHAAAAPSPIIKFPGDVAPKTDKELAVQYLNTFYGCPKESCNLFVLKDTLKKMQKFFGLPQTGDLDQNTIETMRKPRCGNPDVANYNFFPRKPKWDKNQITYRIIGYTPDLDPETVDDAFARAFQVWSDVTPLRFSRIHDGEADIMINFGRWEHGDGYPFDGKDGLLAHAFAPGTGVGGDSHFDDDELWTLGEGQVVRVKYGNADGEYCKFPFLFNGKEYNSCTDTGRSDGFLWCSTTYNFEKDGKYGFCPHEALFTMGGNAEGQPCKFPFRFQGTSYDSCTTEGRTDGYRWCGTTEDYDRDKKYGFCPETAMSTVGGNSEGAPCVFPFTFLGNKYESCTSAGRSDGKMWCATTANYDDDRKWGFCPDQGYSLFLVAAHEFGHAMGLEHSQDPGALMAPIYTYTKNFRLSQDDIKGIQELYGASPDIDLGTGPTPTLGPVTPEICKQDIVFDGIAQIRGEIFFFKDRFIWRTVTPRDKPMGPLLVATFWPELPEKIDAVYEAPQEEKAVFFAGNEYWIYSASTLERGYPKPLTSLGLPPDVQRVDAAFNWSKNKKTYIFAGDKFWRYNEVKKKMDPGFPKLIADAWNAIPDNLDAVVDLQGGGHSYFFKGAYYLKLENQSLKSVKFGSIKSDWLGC

Compound `COC(=O)[C@@H]1CC2(CN1S(=O)(=O)c1ccccc1)OCCCCO2` has an IC50 [1] of 1.5 µM and an IC50 (Aminopeptidase N) of 135 µM.

For `COC(=O)[C@@H]1CC(=O)CN1S(=O)(=O)c1ccc(C)cc1`, the IC50 [1] was 0.4 µM and the IC50 (Aminopeptidase N) was 54.9 µM.

For `COC(=O)[C@@H]1CC2(CN1S(=O)(=O)c1ccc(C)cc1)OCCO2`, the IC50 [1] was 0.1 µM and the IC50 (Aminopeptidase N) was 156 µM.

`Cc1ccc(S(=O)(=O)N2CC3(C[C@H]2C(=O)NO)OCCO3)cc1` showed an IC50 [1] of 0.003 µM and an IC50 (Aminopeptidase N) of 48.5 µM.

Compound `COC(=O)[C@@H]1CC(=O)CN1S(C)(=O)=O` has an IC50 [1] of 9.5 µM and an IC50 (Aminopeptidase N) of 92.6 µM.

Work on `O=C(NO)[C@@H]1CC2(CN1S(=O)(=O)c1ccccc1)OCCCO2` yielded an IC50 [1] of 0.011 µM and an IC50 (Aminopeptidase N) of 82.7 µM.

`COC(=O)[C@@H]1C[C@@H](O)CN1S(=O)(=O)c1ccc(C)cc1` (relative stereo) showed an IC50 [1] of 0.1 µM and an IC50 (Aminopeptidase N) of 38.4 µM.

`COC(=O)[C@@H]1C[C@@H](O)CN1S(=O)(=O)c1ccccc1` (relative stereo) was tested, and the IC50 [1] was 0.8 µM and the IC50 (Aminopeptidase N) was 53.8 µM.

Work on `Cc1ccc(S(=O)(=O)N2CC3(C[C@H]2C(=O)NO)OCCCO3)cc1` yielded an IC50 [1] of 0.006 µM and an IC50 (Aminopeptidase N) of 61.8 µM.

`COC(=O)[C@@H]1C[C@@H](O)CN1S(C)(=O)=O` (relative stereo) gave an IC50 [1] of 7.1 µM and an IC50 (Aminopeptidase N) of 41.6 µM.

With `COC(=O)[C@@H]1CC2(CN1S(=O)(=O)c1ccc(C)cc1)OCCCCO2` the IC50 [1] was 0.3 µM and the IC50 (Aminopeptidase N) was 124 µM.

For `O=C(NO)[C@@H]1CC2(CN1S(=O)(=O)c1ccccc1)OCCO2`, the IC50 [1] was 0.008 µM and the IC50 (Aminopeptidase N) was 57.8 µM.

For `COC(=O)[C@@H]1CC2(CN1S(=O)(=O)c1ccc(C)cc1)OCCCO2`, the IC50 [1] was 0.2 µM and the IC50 (Aminopeptidase N) was 174 µM.

`O=C(NO)[C@@H]1CC2(CN1S(=O)(=O)c1ccccc1)OCCCCO2` was tested, and the IC50 [1] was 0.012 µM and the IC50 (Aminopeptidase N) was 107 µM.

`Cc1ccc(S(=O)(=O)N2CC3(C[C@H]2C(=O)NO)OCCCCO3)cc1` showed an IC50 [1] of 0.008 µM and an IC50 (Aminopeptidase N) of 73.2 µM.

Compound `COC(=O)[C@@H]1CC(=O)CN1S(=O)(=O)c1ccccc1` has an IC50 [1] of 2 µM and an IC50 (Aminopeptidase N) of 75.8 µM.

In the case of `COC(=O)[C@@H]1CC2(CN1S(=O)(=O)c1ccccc1)OCCCO2`, the IC50 [1] is reported as 1.1 µM and the IC50 (Aminopeptidase N) is reported as 168 µM.

`COc1ccc(/C=C/C(=O)N2C[C@@H](NC(=O)c3cccnc3)C[C@H]2C(=O)NO)cc1OC` gave an IC50 [1] of 0.009 µM and an IC50 (Aminopeptidase N) of 142 µM.

Work on `COC(=O)[C@@H]1CC2(CN1S(=O)(=O)c1ccccc1)OCCO2` yielded an IC50 [1] of 0.2 µM and an IC50 (Aminopeptidase N) of 151 µM.

Reference: ChEMBL document CHEMBL1150307, “Design, synthesis and evaluation of novel sulfonyl pyrrolidine derivatives as matrix metalloproteinase inhibitors” (Bioorg Med Chem, 2008)
